Reference: ChEMBL document CHEMBL1121813, “Dihydrochalcone sweeteners. A study of the atypical temporal phenomena” (1981)

Tests used:
Type in all cases: functional
[1] = species on record: Homo sapiens; experiment: Percentage of judgments reporting an aftertaste at a concentration of 2000 ppm and character thereof
Method in brief: (§1)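 Trained judges tasted aqueous solutions of the compounds, which had to be ≥95 weight percent pure and to have passed mutagenicity and single oral dose toxicity screening. The value is the percentage of panel judgments reporting an aftertaste. Where given, its character is recorded as sweet, bitter or bitter-sweet.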

[2] = species on record: Homo sapiens; experiment: Other taste character at a concentration of 2000 ppm (mean value)
Method in brief: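 Trained human panel tasted aqueous solutions of each compound. Aftertaste is scored as the percentage of judgments reporting one, with its character coded sweet (s), bitter (b) or bitter-sweet (bs).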

[3] = species on record: Homo sapiens; experiment: Bitter character at a concentration of 2000 ppm (mean value)
Method in brief: (§2)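 Trained human panel tasted aqueous solutions. Each judge reported whether there was an aftertaste and its character (sweet, bitter or bitter-sweet). The value is the percentage of judgments reporting a bitter aftertaste.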

[4] = species on record: Homo sapiens; experiment: Salty character at a concentration of 2000 ppm (mean value)
Method in brief: (§3)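 Trained human sensory panel (Swartz method) tasted dilute aqueous solutions of the compounds, which had to be ≥95 weight percent pure and free of mutagenicity and toxicity. Taste character is reported as the mean value with 2S_m limits. Data deviating excessively at the 95% confidence level were rejected by the t-value method.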

[5] = species on record: Homo sapiens; experiment: Experimentally determined perceived intensity of compound at a concentration of 2000 ppm (mean value)
Method in brief: (§4)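 Trained human sensory panel of judges tasted aqueous solutions of the compound. Samples had to be ≥95 weight % pure (HPLC, proton titration, Karl Fischer), non-mutagenic in five Salmonella typhimurium strains with and without microsomal activation, and non-toxic in a single-oral-dose mouse test. Perceived intensity (Ip) was read from time–intensity curves at 4- or 6-s intervals and averaged. Outliers at the 95% level were rejected by t-value. Values reported as mean (2Sm).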

[6] = species on record: Homo sapiens; experiment: Number of taste judgments per compound
[7] = species on record: Homo sapiens; experiment: Sour character at a concentration of 2000 ppm (mean value); method in brief: as §3
[8] = species on record: Homo sapiens; experiment: Sweet / Bitter character at a concentration of 2000 ppm (mean value); 0/100
[9] = species on record: Homo sapiens; experiment: Intensity calculated on a weight basis relative to an 85500 ppm sucrose solution at a concentration of 2000 ppm (mean value)
Method in brief: (§5)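 Trained human panel tasted aqueous solutions of purity-checked (≥95 weight percent) compounds cleared for mutagenicity and mouse oral toxicity. Weight-basis intensity I_w = perceived intensity × (85500 ppm sucrose / compound concentration in ppm). The mean is reported with 2S_m limits; data deviating excessively at 95% confidence were rejected by the t-value method.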

[10] = species on record: Homo sapiens; experiment: Intensity calculated on a molar basis relative to a 0.25 M sucrose solution at a concentration of 2000 ppm (mean value)
Method in brief: (§6)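 Trained human judges tasted aqueous solutions of the test compound; compounds were first required to be ≥95 weight percent pure and free of mutagenicity (five Salmonella typhimurium strains, ± microsomal activation) and of single oral dose mouse toxicity. Molar intensity I_m = perceived intensity × (0.25 M sucrose / compound molar concentration). The mean is reported with 2S_m limits; outliers were rejected at 95% confidence by t-value.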

[11] = species on record: Homo sapiens; experiment: Sweet character at a concentration of 2000 ppm (mean value); method in brief: as §3
[12] = species on record: Homo sapiens; experiment: Sweet / Bitter character at a concentration of 501 ppm (mean value); 0/100
[13] = species on record: Homo sapiens; experiment: Percentage of judgments reporting an aftertaste at a concentration of 501 ppm and character thereof
[14] = species on record: Homo sapiens; experiment: Intensity calculated on a molar basis relative to a 0.25 M sucrose solution at a concentration of 501 ppm (mean value); method in brief: as §6
[15] = species on record: Homo sapiens; experiment: Bitter character at a concentration of 501 ppm (mean value); method in brief: as §2
[16] = species on record: Homo sapiens; experiment: Salty character at a concentration of 501 ppm (mean value)
[17] = species on record: Homo sapiens; experiment: Experimentally determined perceived intensity of compound at a concentration of 501 ppm (mean value); method in brief: as §4
[18] = species on record: Homo sapiens; experiment: Sweet character at a concentration of 501 ppm (mean value)
[19] = species on record: Homo sapiens; experiment: Other taste character at a concentration of 501 ppm (mean value); method in brief: as §3
[20] = species on record: Homo sapiens; experiment: Sour character at a concentration of 501 ppm (mean value)
[21] = species on record: Homo sapiens; experiment: Intensity calculated on a weight basis relative to an 85500 ppm sucrose solution at a concentration of 501 ppm (mean value); method in brief: as §5
[22] = species on record: Homo sapiens; experiment: Sweet character at a concentration of 248 ppm (mean value)
[23] = species on record: Homo sapiens; experiment: Percentage of judgments reporting an aftertaste at a concentration of 248 ppm and character thereof; method in brief: as §1
[24] = species on record: Homo sapiens; experiment: Experimentally determined perceived intensity of compound at a concentration of 248 ppm (mean value); method in brief: as §4
[25] = species on record: Homo sapiens; experiment: Sweet / Bitter character at a concentration of 248 ppm (mean value); 8/92
[26] = species on record: Homo sapiens; experiment: Intensity calculated on a weight basis relative to an 85500 ppm sucrose solution at a concentration of 248 ppm (mean value); method in brief: as §5
[27] = species on record: Homo sapiens; experiment: Other taste character at a concentration of 248 ppm (mean value); method in brief: as §3
[28] = species on record: Homo sapiens; experiment: Bitter character at a concentration of 248 ppm (mean value); method in brief: as §2
[29] = species on record: Homo sapiens; experiment: Intensity calculated on a molar basis relative to a 0.25 M sucrose solution at a concentration of 248 ppm (mean value); method in brief: as §6
[30] = species on record: Homo sapiens; experiment: Sour character at a concentration of 248 ppm (mean value)
[31] = species on record: Homo sapiens; experiment: Salty character at a concentration of 248 ppm (mean value)
[32] = species on record: Homo sapiens; experiment: Percentage of judgments reporting an aftertaste at a concentration of 54 ppm and character thereof
[33] = species on record: Homo sapiens; experiment: Other taste character at a concentration of 54 ppm (mean value); method in brief: as §3
[34] = species on record: Homo sapiens; experiment: Sweet character at a concentration of 54 ppm (mean value)
[35] = species on record: Homo sapiens; experiment: Salty character at a concentration of 54 ppm (mean value)
[36] = species on record: Homo sapiens; experiment: Sweet / Bitter character at a concentration of 54 ppm (mean value); 14/86
[37] = species on record: Homo sapiens; experiment: Intensity calculated on a weight basis relative to an 85500 ppm sucrose solution at a concentration of 54 ppm (mean value); method in brief: as §5
[38] = species on record: Homo sapiens; experiment: Sour character at a concentration of 54 ppm (mean value)
[39] = species on record: Homo sapiens; experiment: Experimentally determined perceived intensity of compound at a concentration of 54 ppm (mean value); method in brief: as §4
[40] = species on record: Homo sapiens; experiment: Bitter character at a concentration of 54 ppm (mean value); method in brief: as §2
[41] = species on record: Homo sapiens; experiment: Intensity calculated on a molar basis relative to a 0.25 M sucrose solution at a concentration of 54 ppm (mean value); method in brief: as §6
[42] = species on record: Homo sapiens; experiment: Percentage of judgments reporting an aftertaste at a concentration of 250 ppm and character thereof; method in brief: as §1
[43] = species on record: Homo sapiens; experiment: Other taste character at a concentration of 250 ppm (mean value); method in brief: as §3
[44] = species on record: Homo sapiens; experiment: Bitter character at a concentration of 250 ppm (mean value); method in brief: as §2
[45] = species on record: Homo sapiens; experiment: Experimentally determined perceived intensity of compound at a concentration of 250 ppm (mean value); method in brief: as §4
[46] = species on record: Homo sapiens; experiment: Intensity calculated on a molar basis relative to a 0.25 M sucrose solution at a concentration of 250 ppm (mean value); method in brief: as §6
[47] = species on record: Homo sapiens; experiment: Sweet character at a concentration of 250 ppm (mean value); method in brief: as §3
[48] = species on record: Homo sapiens; experiment: Sour character at a concentration of 250 ppm (mean value); method in brief: as §3
[49] = species on record: Homo sapiens; experiment: Salty character at a concentration of 250 ppm (mean value); method in brief: as §3
[50] = species on record: Homo sapiens; experiment: Intensity calculated on a weight basis relative to an 85500 ppm sucrose solution at a concentration of 250 ppm (mean value); method in brief: as §5
[51] = species on record: Homo sapiens; experiment: Sweet / Bitter character at a concentration of 250 ppm (mean value); 94/6
[52] = species on record: Homo sapiens; experiment: Experimentally determined perceived intensity of compound at a concentration of 4100 ppm (mean value); method in brief: as §4
[53] = species on record: Homo sapiens; experiment: Experimentally determined perceived intensity of compound at a concentration of 495 ppm (mean value); method in brief: as §4
[54] = species on record: Homo sapiens; experiment: Percentage of judgments reporting an aftertaste at a concentration of 495 ppm and character thereof

## CC(=O)c1c(O)cc(OCC(=O)[O-])cc1O.[Na+]
[1]
  Judgments: 0
[2]
  Taste character: 0
[3]
  Taste character: 100
[4]
  Taste character: 0
[5]
  IP: 0.25
[6]
  Judgments: 1
[7]
  Taste character: 0
[8]
  Taste character: 0
[9]
  IW: 10
[10]
  IM: 0
[11]
  Taste character: 0

## O=C([O-])COc1cc(O)c(C(=O)CCc2ccccc2)c(O)c1.[Na+]
[12]
  Taste character: 0
[13]
  Judgments: 100
[14]
  IM: 150
[15]
  Taste character: 79
[6]
  Judgments: 12
[16]
  Taste character: 0
[17]
  IP: 0.91
[18]
  Taste character: 0
[19]
  Taste character: 21
[20]
  Taste character: 0
[21]
  IW: 160

## O=C([O-])COc1cc(O)c(C(=O)CCc2ccc(O)c(O)c2)c(O)c1.[Na+]
[22]
  Taste character: 3
[23]
  Judgments: 38
[6]
  Judgments: 12
[24]
  IP: 0.15
[25]
  Taste character: 8
[26]
  IW: 52
[27]
  Taste character: 64
[28]
  Taste character: 33
[29]
  IM: 56
[30]
  Taste character: 0
[31]
  Taste character: 0

## COc1ccc(CC(=O)c2c(O)cc(O)cc2O)cc1O
[32]
  Judgments: 0
[33]
  Taste character: 19
[6]
  Judgments: 12
[34]
  Taste character: 11
[35]
  Taste character: 0
[36]
  Taste character: 14
[37]
  IW: 170
[38]
  Taste character: 0
[39]
  IP: 0.11
[40]
  Taste character: 70
[41]
  IM: 150

## COc1ccc(CCC(=O)c2c(O)cc(OCCNS(=O)(=O)[O-])cc2O)cc1O.[K+]
[42]
  Judgments: 100
[43]
  Taste character: 5
[44]
  Taste character: 6
[45]
  IP: 1.03
[46]
  IM: 480
[47]
  Taste character: 89
[48]
  Taste character: 0
[49]
  Taste character: 0
[6]
  Judgments: 12
[50]
  IW: 350
[51]
  Taste character: 94

## COc1ccc(-c2cc(=O)c3c(O)cc(OCCCS(=O)(=O)[O-])cc3o2)cc1O.[K+]
[52]
  IP: 0
[6]
  Judgments: 1

## COc1ccc(CCC(=O)c2c(O)cc(OC(C(=O)[O-])C(=O)[O-])cc2O)cc1O.[Na+].[Na+]
[53]
  IP: 0
[6]
  Judgments: 1
[54]
  Judgments: 0
